Screens as filed in PubChem BioAssay.
PostGolgi yeast – growth inhibition of a yeast mutant, post-Golgi transport screen. post-Golgi transport phenotypic cell assay. inhibition, % at 10 µM. hit rate 0.9% among 98,000. AID 739;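 also: yeast cells grown in 1536-well plates; yeast grown about 18 h at 30C before absorbance read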
PostGolgi ctrl – yeast control strain growth, post-Golgi counter-screen; efflux-deficient yeast background strain, growth absorbance A615, 16 h; inhibition, % at 10 µM; hit rate 5% among 98,000
Ecoli WT expand – blocks growth of wild type E. coli BW25113; OD600 absorbance; growth inhibition, % at 100 µM; hit rate 0.15% among 98,000;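 active = growth inhibition above about 50% at one test dose, limit read from the data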;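 also: growth measured after 20 h incubation at 37 °C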
Cav32 inh – inhibitors of human Cav3.2 T-type calcium channel | O95180 | Cav3.2-expressing cells, Fluo-4 calcium fluorescence FDSS; active compounds read low | B-score at 10 µM | hit rate 4% among 100,000 | AID 449739;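 active = single-dose well whose peak fluorescence ratio is a statistical outlier from its plate by either plate-standardised score or position-corrected B-score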
Pyk2 oligo antag – blocks oligomerization of human Pyk2 in cells | Q293 cells, Pyk2 FERM NanoBiT luminescence; active compounds read low | z-score (the deposit names both 25 µM and 10 µM) | hit rate 0.83% among 99,000 | AID 1347419;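 active = Z-score of -3 or lower, scaled per plate to the spread of control and sample wells; inactive = z-score above -3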;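 also: negative z-score means lost luminescence so less FERM oligomerization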
tolC growth inh – blocks growth of E. coli BW25113 tolC mutant. OD615. growth inhibition, % at 10 µM (by protocol). hit rate 2.2% among 65,000;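 active = growth inhibition at or above a cutoff equal to the mean over every tested compound plus 3 SD, cut at about 60% in these data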;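 also: growth measured after 20 h incubation at 37 °C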
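signal = optical density read at 615 nm | test system = E. coli ΔtolC::kan strain BW25113 | timing = 20 h compound exposure of bacteria at 37 °C | buffer or medium = LB medium plus 50 µg/mL kanamycin | compound dosing = 10 µM final, single dose | evaluation = % inhibition of E. coli growth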
The depositor's hits bear a star; x = no result given. Most compounds without a hit are left out; they make up all but 8.7% or so of the library. Rule as the data show it, unless noted: active = inhibition above about 30%; inactive = the rest.

SMILES | PostGolgi yeast | PostGolgi ctrl | Ecoli WT expand | Cav32 inh | Pyk2 oligo antag | tolC growth inh
O=S(=O)(Nc1cc(Cl)ccc1N1CCCCC1)c1cccs1 | -7 | 25 | -6 | -5.7* | 0.3 | 62*
CC(C(=O)OCc1nnc(-c2ccccc2)o1)N1C(=O)c2ccccc2C1=O (configuration not stated) | 0 | -12 | -5 | 1 | 0.89 | 3
Cc1nn(Cc2ccccc2Cl)c(C)c1NC(=O)c1noc2c1CCCCC2 | -8 | 9 | -6 | -1.7 | -0.68 | 65*
COc1ccc(N(CC(=O)Nc2nc3ccc(C)cc3s2)S(=O)(=O)c2c(C)nn(C)c2C)cc1 | -1 | 32* | -5 | -3 | x | 60
CC1CCN(c2nc(-c3ccncc3)nc3ccccc23)CC1 | 105* | 95* | 2 | -1.9 | -0.23 | 37
CCN(CC)S(=O)(=O)c1cccc(-c2nnc(SCC(=O)c3cc(C)n(C)c3C)o2)c1 | -2 | 1 | -9 | -0.48 | 0.78 | -4
Cc1nc(NS(=O)(=O)c2cccs2)c2c3c(sc2n1)CCC3 | -3 | 29 | -3 | 0.014 | 0.19 | 20
O=c1c2c3c(sc2ncn1-n1cccc1)CCCCC3 | x | x | x | -3 | -0.31 | x
CCOC(=O)c1ccccc1NC(=O)CSc1nnnn1C | x | x | x | 0.071 | 0.26 | x
COc1cccc(/C=C2/CN(C)CC3=C2OC(N)=C(C#N)C3c2cccc(OC)c2)c1 (configuration not stated) | 9 | 6 | -14 | -0.68 | -0.47 | 17
Cc1ccc(N(CC(O)Cn2c3ccccc3c3ccccc32)S(C)(=O)=O)cc1 (configuration not stated) | 18 | 51* | -17 | -2.1 | 0.55 | x
Cc1cccc(NC(=O)c2ccccc2O)c1C | -9 | 17 | 20 | -1.1 | -0.63 | 53
COc1ccc(CN2C3CCCC2CC(NC(=O)Nc2cccc(C)c2)C3)cc1 (configuration not stated) | x | x | x | x | 0.14 | x
COc1cccc(NC(=O)Cn2cc(C#N)c3ccccc32)c1 | x | x | x | -2.7 | 1.1 | x
O=C(NCc1ccccc1)N1CCC(c2nc3ccccc3[nH]2)CC1 | -1 | 13 | 0 | -0.1 | 0.76 | 10
CCC(=O)N=c1sc2c(C)cc(C)cc2n1CC(=O)OC | 5 | 18 | -3 | -3.5 | x | -8
COc1ccc(O)c(-c2[nH]ncc2C(=O)c2ccccc2)c1 | 7 | -7 | -7 | 0.83 | -3.5* | 4
COc1cccc(Oc2cn[nH]c2-c2ccc(OC)cc2O)c1 | 94* | 92* | 20 | -4.9* | -2.9 | 97*
O=C(CN1C(=O)CNC1=O)Nc1cccc(C(F)(F)F)c1 | 0 | 5 | 4 | -0.089 | -0.44 | -6
Cc1ccc(O)c(C(CC(=O)N2CCCC2)c2ccccc2)c1 (configuration not stated) | x | x | x | x | x | -3
O=C(CCCn1c(=O)[nH]c2cc(Cl)ccc2c1=O)NCCCN1CCCC1=O | 1 | 1 | 5 | 0.071 | 0.44 | -14
COC(=O)CC1c2ccccc2S(=O)(=O)N1Cc1ccccc1 (configuration not stated) | x | x | x | 0.12 | x | x
CCCc1nc(SCC(=O)N2CCc3ccccc3C2)c2ccccc2n1 | 2 | 33* | -11 | -2.5 | -0.71 | x
Cc1ccc(C(=O)N(CC(=O)NC2CCCC2)Cc2cccs2)s1 | 8 | 4 | 5 | 0.29 | -0.26 | -6
Cc1ccccc1Cn1c(-c2cncs2)nc2ccccc21 | 24 | 35* | -5 | -1.5 | -1.3 | 30
SMILES | PostGolgi yeast | PostGolgi ctrl | Ecoli WT expand | Cav32 inh | Pyk2 oligo antag | tolC growth inh
O=c1c2ccccc2nc(N2CCN(c3ccccc3)CC2)n1Cc1ccccc1 | -3 | 29 | -13 | -5.4* | x | 28
O=C(NCc1ccc(Cl)cc1)c1ccccc1Oc1ccccc1 | -8 | 33* | 0 | -1.8 | -1.5 | x
COC(=O)C1C(=O)C2=C(CC1C)NC(C)=C(C(=O)OCCOc1ccccc1)C2c1ccc(C)o1 (configuration not stated) | 7 | 17 | -32 | -5.2* | -3.9* | 16
CCOC(=O)Cc1csc(SCC(=O)Nc2cccc(Cl)c2)n1 | -1 | 4 | -1 | -3.8* | 1.3 | x
On1c2c(c3c4nonc4ccc31)CCCC2 | x | x | x | -5.8* | x | x
CCOC(=O)c1c(-c2ccc(C)o2)csc1NC(=O)CSc1ncn[nH]1 | 1 | 34* | 3 | -4 | 0.29 | x
Cc1ccc(CSC2=Nc3sccc3C3=NC(=O)CN23)cc1 | 0 | 6 | 0 | -0.051 | -1.6 | x
CCCN(CCC)C(=O)CC(c1ccccc1)c1cc(C)ccc1O (configuration not stated) | -6 | 14 | 4 | -5.9* | -1.5 | x
O=C1[C@H](CC[C@H](O)c2ccc(F)cc2)[C@@H](c2ccc(O)cc2)N1c1ccc(F)cc1 | x | x | x | -4.1* | x | x
Cc1cc2nc(C)c(Cc3ccccc3)c(=O)n2[nH]1 | -3 | 4 | 20 | x | -0.05 | 9
Oc1ccc(Cl)cc1-c1cc(-c2ccccc2)n[nH]1 | 8 | 65* | 1 | 0.017 | x | 100*
COc1cc(OC)c(C#N)c(S(=O)Cc2ccccc2)c1 (configuration not stated) | 13 | 36* | 0 | 0.86 | -0.54 | 0
O=C(Nc1ccccc1N1CCOCC1)c1ccccc1NS(=O)(=O)c1ccc(F)c(F)c1 | 4 | 15 | 2 | -4* | -1.2 | x
O=S(NCc1ccco1)C12CC3CC(CC(C3)C1)C2 (configuration not stated) | -3 | 12 | -12 | -0.078 | 0.03 | -10
Cc1nc(SCC(=O)NCc2ccco2)[nH]c(=O)c1C | 3 | 21 | 5 | -0.82 | -0.36 | x
O=C(c1ccc(Cl)c(F)c1F)N1CCCC1 | -6 | 12 | 4 | x | 1.1 | -4
COc1cccc(-c2nc(CS(=O)(=O)c3ccccc3)no2)c1 | -6 | -3 | 22 | x | 0.73 | x
CC(=O)OCC(CCn1cnc2cnc(N)nc21)COC(C)=O | x | x | x | 1.9 | x | x
CCOC(=O)n1c(=O)n(Cc2ccc(Cl)c(Cl)c2)c2ccccc21 | 0 | 66* | -11 | x | -1.1 | x
Cc1noc(C)c1COC(=O)c1ccc2c(c1)OCO2 | -6 | 43* | 0 | 0.36 | 1.7 | 0
COc1ccc(CNCCC(c2ccc(OC(C)C)cc2)C(C)C)cc1OC (configuration not stated) | -1 | -1 | 15 | -3.7* | -0.05 | x
O=C(CC1NCCNC1=O)Nc1ccc2c(c1)OCO2 (configuration not stated) | -1 | 11 | 9 | 0.91 | 1.2 | x
CCC(C)(C)NC(=O)CN(C(=O)CCC(=O)Nc1ccccn1)c1ccc(F)c(Cl)c1 | 41* | 1 | 2 | -2 | -0.38 | x
Cc1ccc(Cl)cc1NC(=O)COC(=O)CC1CC2CCC1C2 (configuration not stated) | 19 | -1 | -6 | -3.4 | -0.22 | x
CC(C)NC(C(=O)Nc1cc(Cl)cc(Cl)c1)c1ccccc1 (configuration not stated) | -12 | -2 | 8 | -4.6* | -0.16 | x
Cc1oc2cc(O)cc(O)c2c(=O)c1-c1ccc2c(c1)OCCCO2 | 6 | 5 | 18 | -3.5 | -3.4* | 53
COc1ccc(CC(=O)Nc2cccc(-c3nnc(-c4ccccc4)o3)c2)cc1OC | 4 | 22 | -1 | 0.54 | -3.6* | 10
Cc1ccc(SC/C(O)=C(\C#N)c2nc3ccccc3s2)cc1 | -5 | 9 | -15 | -4.4* | -1.9 | 83*
